LEDGF integ inh – blockers of LEDGF/p75-dependent integrase strand transfer – biochemical, TR-FRET, high throughput, primary screen; 0.64% of 370,000 active; HIV-1 integrase (with human LEDGF/p75); inhibition, % at 3.7 µM; TR-FRET IN-LEDGF/p75 DNA integration, Eu/Cy5; AID 743269, 2014;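 active means inhibition above the screen-wide mean plus 3 SD, cut at about 13% in these data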;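 further: signal is the Cy5 over europium emission ratio at 671 and 618 nm; 0% = plate median of compound wells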
mABHD4 FP – ABHD4 inhibitors, primary screen, biochemical, fluorescence polarization, mouse. inhibition, % at 8.92 µM. 0.54% of 370,000 active. (Lyso)-N-acylphosphatidylethanolamine lipase (Mus musculus), Q8VD66. purified mABHD4, FP-Rh probe fluorescence polarization;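 active means inhibition exceeding the mean over every tested compound plus 3 SD, cut at about 30% in these data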;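 further: 0% = plate median of compound wells and 100% = S159A mutant with DMSO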
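Test system: mABHD4 protein; Read-out basis: % inhibition; Incubation: 45 min + 60 min at 25 °C; Repeats: single replicate; Technique: fluorescence polarization with parallel and perpendicular emission, 525/598 nm; Compound: 8.92 µM, single dose; Benchmarks: full inhibition S159A mutant plus DMSO, zero as sample-well median.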
TDP2 absorb – human TDP2 enzyme inhibitors, primary screen, biochemical, epi absorbance, recombinant enzyme. T5PNP hydrolysis, p-nitrophenol absorbance 415 nm. Tyrosyl-DNA phosphodiesterase 2 (Homo sapiens), O95551. inhibition, % at 12.8 µM. 0.34% of 370,000 active;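 active means inhibition above the mean of all tested compounds plus 3 SD, set per campaign, cut at about 25% in these data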;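 further: 0% = DMSO with enzyme and 100% = buffer with substrate but no TDP2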
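System – recombinant human TDP2 · Amount – 120 nM TDP2 per well · Buffer or medium – Mg2+-containing Tris-HCl buffer, pH 7.5 · Reagent – T5PNP substrate, 5 mM · Dosing – 12.8 µM single point, 1% DMSO · Incubation – 2 h at 37 °C · Measured by – epi absorbance · Read-out basis – percent inhibition · Benchmarks – high control without enzyme, low control DMSO plus TDP2 · Repeats – singlicate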
TCR-CD3 inh – inhibitors of human TCR-CD3 interaction, primary screen, biochemical, fluorescence, TAMRA-labeled TCR probe; inhibition, % at 9.4 µM; 0.37% of 360,000 active; AID 651800, 2012; in the data active means inhibition above about 19%;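 further: recombinant mutant TCR 2C K166C tagged with TAMRA read by polarization; 0% = receptor in buffer alone and 100% = receptor with positive control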
SIAE primary – human SIAE inhibitors, primary screen, biochemical, fluorescence polarization, FP-Rh probe, 1536-well HTS; SIAE FP-Rh probe binding; 0.69% of 370,000 active; AID 1053197, 2014; Sialate O-acetylesterase (Homo sapiens), Q9HAT2; inhibition, % at 9.66 µM;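 active means inhibition above a cutoff: mean of compounds within the control limits plus 3 SD of those, cut at about 17% in these data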;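 further: 0% = plate median of compound wells and 100% = probe without SIAE protein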
Target sequence (Q9HAT2 whole entry, looked up): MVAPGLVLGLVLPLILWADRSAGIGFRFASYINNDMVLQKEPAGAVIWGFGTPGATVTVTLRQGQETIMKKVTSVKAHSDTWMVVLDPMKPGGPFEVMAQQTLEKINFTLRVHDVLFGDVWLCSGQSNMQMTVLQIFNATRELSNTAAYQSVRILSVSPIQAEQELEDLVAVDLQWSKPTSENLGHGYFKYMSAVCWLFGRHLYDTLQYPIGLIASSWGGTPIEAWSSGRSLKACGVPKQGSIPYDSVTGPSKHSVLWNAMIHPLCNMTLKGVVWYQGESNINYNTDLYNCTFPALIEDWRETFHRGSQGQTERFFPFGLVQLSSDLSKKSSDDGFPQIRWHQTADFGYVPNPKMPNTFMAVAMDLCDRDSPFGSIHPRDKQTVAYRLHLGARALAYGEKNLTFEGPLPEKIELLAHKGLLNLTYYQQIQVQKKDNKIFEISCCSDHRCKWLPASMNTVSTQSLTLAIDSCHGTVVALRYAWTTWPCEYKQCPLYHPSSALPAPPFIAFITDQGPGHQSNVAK
HTRA1 inhibitor – HTRA1 serine protease inhibitors, primary screen, biochemical, fluorescence polarization, HTS; recombinant HTRA1, FP-rhodamine activity-based probe; 0.5% of 340,000 active; inhibition, % at 5.96 µM; AID 504803, 2011; in the data active means inhibition above about 36%;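 further: 0% = enzyme with DMSO and 100% = wells lacking enzyme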
ABHD4 confirm – ABHD4 inhibitors, retest, confirmation, biochemical, fluorescence polarization, mouse; shares compounds with mABHD4 FP; purified mABHD4, FP-Rh probe fluorescence polarization; inhibition, % at 8.92 µM; 55% of 1,800 active; AID 720658, 2013;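 active means mean inhibition across replicates above the hit cutoff set in the primary screen, cut at about 30% in these data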;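 further: 0% = wild-type ABHD4 with DMSO and 100% = catalytically dead S159A mutant with DMSO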
TDP2 confirm – human TDP2 enzyme inhibitors, retest, confirmation, biochemical, epi absorbance, recombinant enzyme; shares compounds with TDP2 absorb; absorbance read-out; inhibition, % at 12.8 µM; 22% of 1,100 active; AID 743263, 2014; in the data active means inhibition above about 25%;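 further: 0% = vehicle with enzyme and 100% = no enzyme buffer only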
IN multimer up – HIV-1 IN multimer formation enhancers, counter-screen for LEDGF/p75 integration inhibitor project, biochemical, TR-FRET. shares compounds with LEDGF integ inh. TR-FRET HIV-1 integrase multimerization. activation, % at 7.7 µM. 17% of 2,000 active. AID 1053131, 2014; in the data active means activation above about 8.9%
TRFRET interf – TR-FRET optical interference artefacts, confirmation, artefact control for LEDGF/p75-dependent integration inhibitor project, biochemical, HIV-1 IN multimerization; TR-FRET optical interference counterscreen; shares compounds with LEDGF integ inh; 2,000 tested, under 10 active; inhibition, % at 7.7 µM; AID 1053135, 2014;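 active means inhibition above the mean over all tested compounds plus 3 SD, which no compound reached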;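 further: 0% = integrase with antibodies and DMSO and 100% = antibodies without integrase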
IN-LEDGF confirm – inhibitors of HIV-1 IN-LEDGF/p75 DNA integration, confirmation, biochemical, TR-FRET. shares compounds with LEDGF integ inh. TR-FRET LEDGF/p75-dependent HIV-1 integration. inhibition, % at 3.7 µM. 36% of 2,000 active. AID 1053136, 2014; in the data active means inhibition above about 14%
Numbers without * were called inactive. Hits are enriched below; roughly 2.2% of the tested compounds scored in any of these assays.

For O=C1C[C@@H](O)[C@H](O)c2cccc(O)c21 the results were LEDGF integ inh 18*, mABHD4 FP 35*, TDP2 absorb 2, SIAE primary -6, ABHD4 confirm 19, IN multimer up -1, TRFRET interf 5 and IN-LEDGF confirm 9.
Screening COc1ccc(/C=N/NC(=O)c2nn(-c3ccccc3)c(=O)c3c(N)scc23)cc1 returned LEDGF integ inh 17*, mABHD4 FP 46*, TDP2 absorb 20, TCR-CD3 inh 7, SIAE primary 11, HTRA1 inhibitor 21, ABHD4 confirm 27, IN multimer up 6, TRFRET interf -23 and IN-LEDGF confirm 17*.
Nc1ccc2cc3ccc(N)cc3nc2c1 was read as LEDGF integ inh 44*, mABHD4 FP 32*, TDP2 absorb 16, SIAE primary 11, ABHD4 confirm 28, IN multimer up 33*, TRFRET interf -165 and IN-LEDGF confirm 74*.
COc1cccc(-c2nnc(SCC(=O)Nc3cccc4ccccc34)n2Cc2ccco2)c1 was read as LEDGF integ inh -3, mABHD4 FP -7, TDP2 absorb -6 and SIAE primary -6.
For CCc1nnc(N/N=C/c2c(Cl)cccc2Cl)n1N the results were LEDGF integ inh 49*, mABHD4 FP 4, TDP2 absorb 60*, TCR-CD3 inh 7, SIAE primary -1, HTRA1 inhibitor 4, TDP2 confirm 11, IN multimer up -4, TRFRET interf 14 and IN-LEDGF confirm 13.
Screening COc1cccc(C(=O)NCCNC(=O)c2cnccn2)c1 returned LEDGF integ inh 5, mABHD4 FP -3, TDP2 absorb -7, TCR-CD3 inh 6, SIAE primary -6 and HTRA1 inhibitor -2.
`O=C(NN1C(=O)/C(=C/C=C/c2ccco2)SC1=S)c1ccncc1` gave LEDGF integ inh 83*, mABHD4 FP 49*, TDP2 absorb 19, TCR-CD3 inh 16, SIAE primary 15, ABHD4 confirm 13, IN multimer up 47*, TRFRET interf -165 and IN-LEDGF confirm 83*.
For CN(C(=S)Nc1cccnc1)c1ccc(O)cc1 the results were LEDGF integ inh 29*, mABHD4 FP 47*, TDP2 absorb 30*, TCR-CD3 inh 15, SIAE primary 12, HTRA1 inhibitor 22, ABHD4 confirm 7, TDP2 confirm 10, IN multimer up 1, TRFRET interf -3 and IN-LEDGF confirm 7.
`COc1ccccc1N1CCN(/N=C/c2cccc(O)c2)CC1` gave LEDGF integ inh -3, mABHD4 FP 5, TDP2 absorb 10, TCR-CD3 inh 2, SIAE primary 4 and HTRA1 inhibitor -2.
For O=C(CN1C(=O)/C(=C2\SC(=S)N(CCS(=O)(=O)O)C2=O)c2ccccc21)Nc1cccc(Br)c1 the results were LEDGF integ inh 6, mABHD4 FP 67*, TDP2 absorb 11, TCR-CD3 inh 9, SIAE primary -3, HTRA1 inhibitor -39 and ABHD4 confirm 83*.
COCCN(CCOC)C(=O)[C@H](CCc1ccccc1)NC(=O)[C@H]1O[C@@H](n2cnc3c(N)ncnc32)[C@H](O)[C@@H]1O was read as LEDGF integ inh 0, mABHD4 FP 10, TDP2 absorb -1, TCR-CD3 inh 2 and SIAE primary -2.
For CCCn1c(CNC(=O)c2ccccc2)nc2ccccc21 the results were LEDGF integ inh -2, mABHD4 FP -1, TDP2 absorb -1, TCR-CD3 inh 2, SIAE primary 1 and HTRA1 inhibitor -1.
For O=C(O)c1ccc(N/N=C/c2c[nH]c3ccccc23)cc1 the results were LEDGF integ inh -1, mABHD4 FP 7, TDP2 absorb 9, TCR-CD3 inh -3, SIAE primary 3 and HTRA1 inhibitor 9.
`COc1cc2ccccc2cc1C(=O)N1CCCCC1` gave LEDGF integ inh 3, mABHD4 FP -3, TDP2 absorb 0, TCR-CD3 inh 6, SIAE primary -6 and HTRA1 inhibitor 0.
Cc1noc(C)c1S(=O)(=O)N(C)C[C@@H]1OCc2cn(nn2)CCCC(=O)N([C@H](C)CO)C[C@H]1C was read as LEDGF integ inh 1, mABHD4 FP -4, TDP2 absorb -8, TCR-CD3 inh -4 and SIAE primary 2.
Cc1cccc(NC2=C(NCCO)C(=O)c3ccccc3C2=O)c1 was read as LEDGF integ inh 20*, mABHD4 FP 14, TDP2 absorb 58*, TCR-CD3 inh 10, SIAE primary 13, HTRA1 inhibitor 27, TDP2 confirm 2, IN multimer up 4, TRFRET interf -13 and IN-LEDGF confirm 0.
For CCOC(=O)c1c(C)c(C(=O)NCCc2ccccc2)c(C)n1C the results were LEDGF integ inh -2, mABHD4 FP -4, TDP2 absorb 9, TCR-CD3 inh 5, SIAE primary 3 and HTRA1 inhibitor 2.

Compound activity (PubChem)
